Assay outcomes: PubChem BioAssay, several laboratories
Most compounds without a hit are left out; they make up all but 1.8% or so of the library.
TCR CD3 inh – inhibitors of human TCR-CD3 interaction, primary screen, biochemical, fluorescence, TAMRA-labeled TCR probe; T-cell receptor (TCR); 360,000 compounds, 0.37% hits; inhibition, % at 9.4 µM;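 note: recombinant mutant TCR 2C K166C tagged with TAMRA read by polarization; 0% = receptor in buffer alone and 100% = receptor with positive control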
SIAE primary – human SIAE inhibitors, primary screen, biochemical, fluorescence polarization, FP-Rh probe, 1536-well HTS | AID 1053197, 2014 | SIAE FP-Rh probe binding | inhibition, % at 9.66 µM | 370,000 compounds, 0.69% hits;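 active = inhibition above a cutoff: mean of compounds within the control limits plus 3 SD of those, cut at about 17% in these data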;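 note: 0% = plate median of compound wells and 100% = probe without SIAE protein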
Target sequence (Q9HAT2 whole entry, looked up): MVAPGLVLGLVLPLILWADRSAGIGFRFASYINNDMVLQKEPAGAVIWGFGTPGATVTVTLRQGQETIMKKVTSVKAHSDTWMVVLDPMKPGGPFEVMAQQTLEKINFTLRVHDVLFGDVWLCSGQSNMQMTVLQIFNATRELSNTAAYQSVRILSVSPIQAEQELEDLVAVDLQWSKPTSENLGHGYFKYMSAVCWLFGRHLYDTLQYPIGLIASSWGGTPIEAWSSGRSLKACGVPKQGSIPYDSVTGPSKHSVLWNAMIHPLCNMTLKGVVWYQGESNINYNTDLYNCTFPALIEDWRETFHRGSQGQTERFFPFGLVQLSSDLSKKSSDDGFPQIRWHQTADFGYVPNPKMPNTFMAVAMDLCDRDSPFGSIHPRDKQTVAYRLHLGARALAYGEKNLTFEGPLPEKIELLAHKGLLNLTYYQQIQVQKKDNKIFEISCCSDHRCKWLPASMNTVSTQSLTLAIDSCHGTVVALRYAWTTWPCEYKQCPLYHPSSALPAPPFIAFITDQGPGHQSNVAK
HTRA1 inhibitor – HTRA1 serine protease inhibitors, primary screen, biochemical, fluorescence polarization, HTS | Q92743 | recombinant HTRA1, FP-rhodamine activity-based probe | inhibition, % at 5.96 µM | 340,000 compounds, 0.5% hits | AID 504803, 2011; in the data active = inhibition above about 36%;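 note: 0% = enzyme with DMSO and 100% = wells lacking enzyme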
ABHD4 inh – ABHD4 inhibitors, primary screen, biochemical, fluorescence polarization, mouse. (Lyso)-N-acylphosphatidylethanolamine lipase (Mus musculus), Q8VD66. purified mABHD4, FP-Rh probe fluorescence polarization. inhibition, % at 8.92 µM. 370,000 compounds, 0.54% hits;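 active = inhibition exceeding the mean over every tested compound plus 3 SD, cut at about 30% in these data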;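 note: 0% = plate median of compound wells and 100% = S159A mutant with DMSO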
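Assay system: Wild-type mouse ABHD4 protein | Medium: HEPES pH 7.0 buffer, 150 mM NaCl, 0.01% Pluronic F-127 | Incubation: Enzyme–compound pre-incubation 45 min, then probe 60 min, both 25 °C | Technique: Fluorescence polarization with parallel and perpendicular emission, 525/598 nm | Evaluation: % inhibition of FP-Rh probe binding versus controls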
ARNT TACC3 PPI – disruptors of ARNT/TACC3 protein interaction, primary screen, biochemical, AlphaScreen, single concentration. AlphaScreen His-ARNT PAS-B/GST-TACC3 binding, luminescence; TACC3 fragment carries E629A point mutation. inhibition, % at 9.99 µM. 390,000 compounds, 0.66% hits. AID 623870, 2012. Transforming acidic coiled-coil-containing protein 3 (Homo sapiens), Q9Y6A5;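 active = mean inhibition of replicates at least 50% and at least half of replicates each reaching 50%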;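 note: 0% = complete ARNT plus TACC3 wells and 100% = ARNT alone without TACC3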
HTRA1 conf – HTRA1 protease inhibitors, retest, confirmation, biochemical, fluorescence polarization; shares compounds with HTRA1 inhibitor; 1,600 compounds, 66% hits; inhibition, % at 5.96 µM; recombinant HTRA1, FP-rhodamine activity-based probe; AID 540248, 2011;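 active = mean inhibition over three repeats above a set limit taken from the earlier primary screen, cut at about 37% in these data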;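 note: 0% = HTRA1 with DMSO and 100% = wells lacking HTRA1; inhibitors block probe binding so polarization drops and inhibition rises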
ARNT Alpha ctr-1 – AlphaScreen signal interference compounds, dose response, artefact control for ARNT-TACC3 interaction inhibitor project, biochemical, luminescence, cherry-pick | shares compounds with ARNT TACC3 PPI | 1,200 compounds, 50% hits | His-ARNT PASB-GST AlphaScreen artifact counter-screen | AID 651705, 2012 | AC50, µM (top dose mostly 68 µM), for inactives: top-dose activity change, negative = signal decrease;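 active = every separate test run was called active for a drop in luminescence, with AC50 within twice the top valid dose, actives reach about 71 µM in these data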
ARNT Alpha ctr-2 – AlphaScreen signal interference by compounds, dose response, artefact control for ARNT/TACC3 disruptor project, biochemical, dual-tagged ARNT, dry powder. AC50, µM. Dual-tagged His-ARNT PASB-GST AlphaScreen artifact counter-screen. 45 compounds, 70% hits. shares compounds with ARNT TACC3 PPI;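 active = luminescence drop, with half-maximal potency fitted within twice the sample's top valid dose, cut at about 70 µM in these data; inactive = the rest, including signal moving the wrong way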
BSA probe FL – compounds interfering with TAMRA-BSA probe, counter-screen for TCR-CD3 interaction inhibitor project, biochemical, fluorescence, TAMRA-labeled BSA | 1,200 compounds, 10% hits | TAMRA-labeled BSA probe fluorescence counterscreen | shares compounds with TCR CD3 inh | inhibition, % at 9.4 µM; in the data active = inhibition above about 23%;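 note: 0% = buffer low control and 100% = reference high control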
TCR-CD3 inh conf – TCR-CD3 interaction inhibitors, retest, confirmation, biochemical, fluorescence, TAMRA-labeled TCR probe | shares compounds with TCR CD3 inh | TAMRA-labeled TCR probe fluorescence binding assay | inhibition, % at 9.4 µM | 1,200 compounds, 48% hits | AID 652036, 2013
Starred values were filed as active, the others as inactive; / = no result shown. Cut-off read from the data, not from the text of the source, unless noted: active = inhibition above about 19%; inactive = the rest.

SMILES	TCR CD3 inh	SIAE primary	HTRA1 inhibitor	ABHD4 inh	ARNT TACC3 PPI	HTRA1 conf	ARNT Alpha ctr-1	others
Cc1ccc(/C=C2\SC(=S)N(CCC(=O)NNC(=O)c3ccccc3O)C2=O)cc1	29*	6	38*	13	4	59*	/	BSA probe FL=-9;TCR-CD3 inh conf=33*
O=C1C2CCCN2C(=O)N1CCCCN1CCN(c2cccc(Cl)c2)CC1 (stereo unspecified)	3	4	6	12	-6	/	/
C[C@@H]1CCCCO[C@H](CN(C)C(=O)Cc2ccccc2)[C@@H](C)CN([C@@H](C)CO)C(=O)c2cc(NC(=O)C3CCCCC3)ccc2O1	/	/	/	/	-2	/	/
O=C(CCN1CCN(c2ccccc2)CC1)N/N=C/c1ccc(O)c(O)c1O	30*	12	47*	24	/	37*	/	BSA probe FL=-5;TCR-CD3 inh conf=24*
C[C@@H]1CN([C@@H](C)CO)C(=O)Cc2cc(NC(=O)Cc3ccccc3)ccc2O[C@H]1CN(C)Cc1ccc(Oc2ccccc2)cc1	/	/	/	/	12	/	/
COc1cccc(/C=N/Nc2cc(-n3nc(C)cc3-c3ccccc3)ncn2)c1O	-1	-7	2	2	/	/	/
C[C@@H]1CN([C@H](C)CO)C(=O)c2cc(-c3ccc(C#N)cc3)cnc2O[C@@H]1CN(C)C(=O)c1cccnc1	/	/	/	/	4	/	/
CC(=O)NC(CC(=O)NC(C)c1ccc(Cl)cc1Cl)c1ccccc1 (stereo unspecified)	5	9	3	1	2	/	/
CC(C)CC(=O)NC(c1cccs1)c1ccc2cccnc2c1O (stereo unspecified)	/	/	43*	/	/	38*	/	ARNT Alpha ctr-2=7*
Oc1ccc(/C=N/Nc2ncnc3c2ncn3Cc2ccccc2)cc1O	53*	2	49*	29	13	50*	/	BSA probe FL=-4;TCR-CD3 inh conf=46*
CN(C)c1ccc(Cc2cc3c(O)ccc(O)c3cc(Cc3ccc(N(C)C)cc3)c2=O)cc1	43*	56*	84*	83*	-2	72*	/	BSA probe FL=17;TCR-CD3 inh conf=38*
Cc1ccc2nc(-c3ccccn3)[nH]c2c1	-6	1	42*	7	39*	33	-15%
Oc1ccc(Cl)c2cccnc12	30*	4	64*	9	7	76*	/	BSA probe FL=-3;TCR-CD3 inh conf=1
O=C(Cc1cccnc1)N1[C@H](CO)[C@H](c2ccccc2)[C@H]1CNCC1CCC1	/	/	/	/	-7	/	/
COc1ccc(NC(=O)Nc2ccc3c(c2)CC(=O)N([C@@H](C)CO)C[C@@H](C)[C@@H](CN(C)Cc2ccncc2)O3)cc1	/	/	/	/	3	/	/
O=C(CSc1nc2ccccc2n1CCc1ccccc1)c1ccc(O)c(O)c1	23*	20*	70*	24	7	66*	/	BSA probe FL=-10;TCR-CD3 inh conf=32*
O=C(O)C1Nc2c(O)cc(Cl)c([N+](=O)[O-])c2C2C=CCC12 (stereo unspecified)	91*	53*	66*	61*	58*	63*	31µM*	BSA probe FL=-19;TCR-CD3 inh conf=51*
COc1ccc(NS(=O)(=O)c2cccc(C(=O)N/N=C/c3c(F)c(F)c(F)c(F)c3F)c2)cc1	-15	-31	-22	-37	-5	/	/
COc1ccc2nc(C)cc(SCC(=O)N/N=C/c3ccc(O)c(O)c3)c2c1	40*	-5	38*	18	23	59*	/	BSA probe FL=-15;TCR-CD3 inh conf=71*
Cc1cc(C(=O)N/N=C/c2ccc(O)c([N+](=O)[O-])c2)n[nH]1	2	2	-4	6	/	/	/
Nc1nc(-c2ccccn2)nc(N)c1Cc1ccc(Cl)cc1Cl	-4	-10	39*	8	57*	35	26µM*	ARNT Alpha ctr-2=12*
COc1ccc(-c2cc(=O)oc3c(O)c(O)ccc23)cc1	21*	-1	73*	27	2	86*	/	BSA probe FL=-2;TCR-CD3 inh conf=14
C[C@@H]1CCCCO[C@H](CN(C)Cc2ccncc2)[C@@H](C)CN([C@@H](C)CO)C(=O)c2cc(NC(=O)Nc3ccc(F)cc3)ccc2O1	/	/	/	/	1	/	/
Cc1ccc(/C=C2\SC(=S)N(CCCC(=O)NNC(=O)c3ccccc3O)C2=O)cc1	33*	8	37*	9	8	53*	/	BSA probe FL=-3;TCR-CD3 inh conf=22*
O=C(CSc1nc2ccccc2c(=O)[nH]1)c1ccc(O)c(O)c1	32*	1	43*	34*	10	43*	/	BSA probe FL=-19;TCR-CD3 inh conf=34*
SMILES	TCR CD3 inh	SIAE primary	HTRA1 inhibitor	ABHD4 inh	ARNT TACC3 PPI	HTRA1 conf	ARNT Alpha ctr-1	others
CCC1=Nc2cc(C(=O)N3CCCCC3)ccc2Sc2ccc(C)cc21	7	12	-34	16	10	/	/
OCCN1CCN(Cc2cc(Cl)c3cccnc3c2O)CC1	6	4	52*	4	63*	54*	8.5µM*
CC(=O)Nc1ccc(N2C(C(C)=O)=NN(c3ccccc3)C2c2cccs2)cc1 (stereo unspecified)	-1	10	-2	-2	-1	/	/
O=C(Cc1nnc(NC(=O)c2ccccc2)s1)N/N=C\c1ccc(O)c(O)c1	34*	6	43*	28	4	48*	/	BSA probe FL=-11;TCR-CD3 inh conf=33*
C[C@@H]1CCCCO[C@@H](CN(C)C(=O)CCCN(C)C)[C@H](C)CN([C@H](C)CO)C(=O)c2cc(NC(=O)NC3CCCCC3)ccc2O1	/	/	/	/	-2	/	/
Cc1cccc(C(=O)NC(C(=O)Nc2nc(-c3ccccn3)cs2)C(C)C)c1 (stereo unspecified)	0	2	6	1	45	/	/
C[C@@H]1CN([C@H](C)CO)C(=O)c2cccc(NC(=O)Nc3ccc4c(c3)OCO4)c2O[C@@H]1CN(C)C(=O)Nc1ccccc1	/	/	/	/	21	/	/
O=C(NN=Cc1c(O)ccc2ccccc12)c1ccc2c(c1)OCO2	21*	8	37*	21	-1	17	/	BSA probe FL=-17;TCR-CD3 inh conf=22*
CCN(CC)CCC(c1ccc2c(c1)OCO2)c1c(OC)cc(OC)c2ccc(=O)oc12 (stereo unspecified)	3	2	4	1	0	/	/
O=C(Oc1ccc(Cl)c2cccnc12)c1cccnc1	0	8	71*	2	69*	82*	50µM*
